In ChEMBL document CHEMBL1132569:

Assays:
[1] = biological target: T1, Muscarinic acetylcholine receptor M1 (Homo sapiens) (UniProt P11229); experiment: Binding affinity at the unliganded human muscarinic acetylcholine receptor M1 was estimated as log affinity (log1/M)
T1 sequence (whole entry): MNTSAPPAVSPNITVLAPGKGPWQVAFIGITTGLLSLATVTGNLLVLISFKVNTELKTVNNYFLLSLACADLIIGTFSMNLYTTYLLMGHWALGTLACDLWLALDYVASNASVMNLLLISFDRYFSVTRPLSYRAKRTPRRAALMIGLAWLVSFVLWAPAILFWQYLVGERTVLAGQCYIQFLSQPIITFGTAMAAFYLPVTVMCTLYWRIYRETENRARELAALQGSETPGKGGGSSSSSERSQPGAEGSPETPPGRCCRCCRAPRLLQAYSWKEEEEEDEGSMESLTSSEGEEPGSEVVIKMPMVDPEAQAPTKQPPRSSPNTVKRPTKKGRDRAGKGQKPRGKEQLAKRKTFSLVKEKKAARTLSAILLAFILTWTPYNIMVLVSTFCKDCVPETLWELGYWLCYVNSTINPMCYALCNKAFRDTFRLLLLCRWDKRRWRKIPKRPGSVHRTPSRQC
Procedure, shortened: (§1)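 Equilibrium runs were ≥2 h with 2 × 10⁻⁴ M GTP and 0.1–0.7 nM ³H-NMS. Nonspecific binding was defined with 10⁻⁶ M QNB, and bound ligand was filtered and counted. Log affinities came from semiquantitative plus off-rate, quantitative equilibrium, or nonequilibrium assays, fitted by nonlinear least squares to the allosteric ternary complex model.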

[2] = biological target: T2, Muscarinic acetylcholine receptor M4 (Homo sapiens) (UniProt P08173); experiment: Binding affinity at the unliganded human muscarinic acetylcholine receptor M4 was estimated as log affinity (log1/M); procedure, shortened: as §1
T2 sequence (whole entry): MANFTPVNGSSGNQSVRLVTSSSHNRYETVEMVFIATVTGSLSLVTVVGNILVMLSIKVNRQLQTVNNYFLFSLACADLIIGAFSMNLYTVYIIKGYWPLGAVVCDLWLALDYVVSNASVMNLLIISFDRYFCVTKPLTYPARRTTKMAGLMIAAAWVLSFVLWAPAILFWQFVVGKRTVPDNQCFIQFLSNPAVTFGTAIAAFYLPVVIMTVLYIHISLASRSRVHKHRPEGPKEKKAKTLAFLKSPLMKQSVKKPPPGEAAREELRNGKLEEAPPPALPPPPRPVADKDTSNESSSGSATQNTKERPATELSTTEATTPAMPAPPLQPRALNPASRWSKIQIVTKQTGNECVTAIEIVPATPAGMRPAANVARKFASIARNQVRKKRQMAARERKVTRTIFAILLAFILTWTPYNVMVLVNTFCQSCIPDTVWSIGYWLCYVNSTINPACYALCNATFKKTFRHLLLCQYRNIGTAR

[3] = biological target: Muscarinic acetylcholine receptor M3 (Homo sapiens) (UniProt P20309); experiment: Cooperativity with acetylcholine at human muscarinic acetylcholine receptor M3
Sequence of Muscarinic acetylcholine receptor M3 (Homo sapiens) (P20309 whole entry, looked up): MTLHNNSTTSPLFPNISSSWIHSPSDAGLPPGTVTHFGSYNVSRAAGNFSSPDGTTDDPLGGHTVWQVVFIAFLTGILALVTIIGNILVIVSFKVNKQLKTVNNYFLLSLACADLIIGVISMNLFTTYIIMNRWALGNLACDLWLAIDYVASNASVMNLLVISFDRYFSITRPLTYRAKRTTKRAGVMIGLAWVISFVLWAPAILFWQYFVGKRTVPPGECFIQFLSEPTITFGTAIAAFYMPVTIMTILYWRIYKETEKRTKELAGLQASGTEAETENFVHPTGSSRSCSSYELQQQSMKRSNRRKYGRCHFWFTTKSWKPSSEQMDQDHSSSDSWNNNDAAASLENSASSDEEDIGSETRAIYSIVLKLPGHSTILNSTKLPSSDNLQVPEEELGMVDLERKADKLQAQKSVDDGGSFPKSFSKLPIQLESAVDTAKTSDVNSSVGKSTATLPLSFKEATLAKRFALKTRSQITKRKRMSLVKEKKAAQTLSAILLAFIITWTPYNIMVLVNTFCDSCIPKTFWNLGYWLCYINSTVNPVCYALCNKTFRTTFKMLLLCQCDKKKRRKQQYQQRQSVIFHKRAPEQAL
Procedure, shortened: (§2)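 Equilibrium ³H-NMS binding in CHO membranes expressing human m1–m5 receptors was measured with and without ACh, alone and with three agent concentrations. Data were converted to affinity ratios, meaning apparent primary-ligand affinity with agent divided by affinity without it.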

[4] = biological target: T1, Muscarinic acetylcholine receptor M1 (Homo sapiens); experiment: Cooperativity with acetylcholine at human muscarinic acetylcholine receptor M1; procedure, shortened: as §2
[5] = biological target: T2, Muscarinic acetylcholine receptor M4 (Homo sapiens); experiment: Cooperativity with NMS at human muscarinic acetylcholine receptor M4; procedure, shortened: as §2
[6] = biological target: Muscarinic acetylcholine receptor M3 (Homo sapiens) (UniProt P20309); experiment: Binding affinity at the NMS liganded human muscarinic acetylcholine receptor M3 was estimated as log affinity (log1/M); procedure, shortened: as §1
[7] = biological target: T2, Muscarinic acetylcholine receptor M4 (Homo sapiens); experiment: Binding affinity at the NMS liganded human muscarinic acetylcholine receptor M4 was estimated as log affinity (log1/M); procedure, shortened: as §1
[8] = biological target: Muscarinic acetylcholine receptor M3 (Homo sapiens) (UniProt P20309); experiment: Binding affinity at the unliganded human muscarinic acetylcholine receptor M3 was estimated as log affinity (log1/M); procedure, shortened: as §1
[9] = biological target: T3, Muscarinic acetylcholine receptor M2 (Homo sapiens) (UniProt P08172); experiment: Binding affinity at the unliganded human muscarinic acetylcholine receptor M2 was estimated as log affinity (log1/M); procedure, shortened: as §1
T3 sequence (whole entry): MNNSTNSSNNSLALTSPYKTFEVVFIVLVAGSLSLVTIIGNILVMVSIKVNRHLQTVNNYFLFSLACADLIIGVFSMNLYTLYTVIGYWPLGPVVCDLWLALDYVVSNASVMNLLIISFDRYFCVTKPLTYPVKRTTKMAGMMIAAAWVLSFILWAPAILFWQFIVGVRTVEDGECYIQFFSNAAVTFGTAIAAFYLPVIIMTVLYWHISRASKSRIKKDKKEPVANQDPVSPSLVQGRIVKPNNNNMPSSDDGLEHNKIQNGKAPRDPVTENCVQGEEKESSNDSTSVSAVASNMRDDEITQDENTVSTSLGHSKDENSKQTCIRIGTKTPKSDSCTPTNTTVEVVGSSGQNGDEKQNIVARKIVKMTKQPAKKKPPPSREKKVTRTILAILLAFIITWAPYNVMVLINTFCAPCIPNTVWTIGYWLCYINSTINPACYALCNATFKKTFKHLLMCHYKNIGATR

[10] = biological target: Muscarinic acetylcholine receptor M3 (Homo sapiens) (UniProt P20309); experiment: Cooperativity with NMS at human muscarinic acetylcholine receptor M3; procedure, shortened: as §2
[11] = biological target: T3, Muscarinic acetylcholine receptor M2 (Homo sapiens); experiment: Cooperativity with NMS at human muscarinic acetylcholine receptor M2; procedure, shortened: as §2
[12] = biological target: T3, Muscarinic acetylcholine receptor M2 (Homo sapiens); experiment: Binding affinity at the NMS liganded human muscarinic acetylcholine receptor M2 was estimated as log affinity (log1/M); procedure, shortened: as §1
[13] = biological target: T1, Muscarinic acetylcholine receptor M1 (Homo sapiens); experiment: Cooperativity with NMS at human muscarinic acetylcholine receptor M1; procedure, shortened: as §2
[14] = biological target: T2, Muscarinic acetylcholine receptor M4 (Homo sapiens); experiment: Cooperativity with acetylcholine at human muscarinic acetylcholine receptor M4; procedure, shortened: as §2
[15] = biological target: T1, Muscarinic acetylcholine receptor M1 (Homo sapiens); experiment: Binding affinity at the NMS liganded human muscarinic acetylcholine receptor M1 was estimated as log affinity (log1/M); procedure, shortened: as §1
[16] = biological target: T3, Muscarinic acetylcholine receptor M2 (Homo sapiens); experiment: Cooperativity with acetylcholine at human muscarinic acetylcholine receptor M2; procedure, shortened: as §2

Row | Compound | Affinity [1] | Affinity [2] | Cooperativity [3] | Cooperativity [4] | Cooperativity [5] | Affinity [6] | Affinity [7] | Affinity [8] | Affinity [9] | Cooperativity [10] | Cooperativity [11] | Affinity [12] | Cooperativity [13] | Cooperativity [14] | Affinity [15] | Cooperativity [16]
1 | C#CC[N+]12CC[C@@]34c5ccccc5N5C(=O)C[C@@H]6OCC=C(C1)[C@H](C[C@@H]32)[C@@H]6[C@H]54 (stereo partly drawn) | 5.2 | 4.8 | < 0.2 | < 0.2 | 2 | 4.5 | 5 | 4.7 | 5.2 | 0.8 | 2 | 5.4 | 0.8 | 0.8 | 4.7 | < 0.2
2 | O=C1C[C@@H]2OCC=C3C[N+]4(CC5CCCCC5)CC[C@]56c7ccccc7N1[C@H]5[C@H]2[C@H]3C[C@@H]64 (stereo partly drawn) | < 4.6 | 4.5 | < 0.2 | < 0.2 | 2 | 4.1 | 4.8 | 4 | < 4.9 | 2 | > 2 | 5.5 | 2 | < 0.2 | 4.8 | < 0.2
3 | O=C1C[C@@H]2OCC=C3C[N+]4(Cc5ccc([N+](=O)[O-])cc5)CC[C@]56c7ccccc7N1[C@H]5[C@H]2[C@H]3C[C@@H]64 (stereo partly drawn) | < 4.8 | 5 | 0.8 | 0.8 | > 2 | 4.6 | 5.4 | 4.6 | 4.8 | 1.19 | > 2 | 5.6 | > 2 | < 0.2 | 5.3 | < 0.2
4 | C[N+]12CC[C@@]34c5ccccc5N5C(=O)C[C@@H]6OCC=C(C1)[C@H](C[C@@H]32)[C@@H]6[C@H]54 (stereo partly drawn) | < 4.1 | 4.1 | 0.8 | 0.8 | > 2 | 4.1 | 4.7 | < 4 | 4.4 | 2 | > 2 | 5.1 | > 2 | < 0.2 | 4.5 | < 0.2
5 | O=C1C[C@@H]2OCC=C3C[N+]4(CCc5ccccc5)CC[C@]56c7ccccc7N1[C@H]5[C@H]2[C@H]3C[C@@H]64 (stereo partly drawn) | 4.9 | 5.2 | < 0.2 | < 0.2 | 2 | 4.6 | 5.5 | 4.8 | 5.3 | 0.8 | > 2 | 5.7 | 1.19 | < 0.2 | 4.9 | < 0.2
6 | O=C1C[C@@H]2OCC=C3C[N+]4(Cc5ccc6ccccc6c5)CC[C@]56c7ccccc7N1[C@H]5[C@H]2[C@H]3C[C@@H]64 (stereo partly drawn) | < 5.3 | < 5.6 | 0.8 | 0.8 | 2 | 6 | 5.9 | < 5.8 | 5.5 | 2 | > 2 | 6.1 | 2 | 0.8 | 5.5 | < 0.2
7 | O=C1C[C@@H]2OCC=C3C[N+]4([O-])CC[C@]56c7ccccc7N1[C@H]5[C@H]2[C@H]3C[C@@H]64 (stereo partly drawn) | < 3.6 | < 3.8 | 0.8 | 0.8 | 2 | 3.9 | 4.1 | < 3.9 | < 4.1 | 2 | > 2 | 4.4 | 2 | 0.8 | 3.8 | 0.8
8 | N#CC[N+]12CC[C@@]34c5ccccc5N5C(=O)C[C@@H]6OCC=C(C1)[C@H](C[C@@H]32)[C@@H]6[C@H]54 (stereo partly drawn) | < 4 | < 4.4 | 0.8 | 0.8 | > 2 | 4.2 | 4.8 | < 3.9 | 4.5 | 2 | > 2 | 5.1 | 2 | 0.8 | 4.3 | < 0.2
9 | O=C1C[C@@H]2OCC=C3C[N+]4(Cc5ccc(-c6ccccc6)cc5)CC[C@]56c7ccccc7N1[C@H]5[C@H]2[C@H]3C[C@@H]64 (stereo partly drawn) | 5.7 | – | < 0.2 | < 0.2 | 2 | 5.7 | 6.3 | 5.6 | 5.6 | 1.19 | > 2 | 5.9 | 0.8 | 0.8 | 5.3 | < 0.2
10 | O=C1C[C@@H]2OCC=C3C[N+]4(Cc5ccccc5)CC[C@]56c7ccccc7N1[C@H]5[C@H]2[C@H]3C[C@@H]64 (stereo partly drawn) | < 5 | < 5.3 | 0.8 | < 0.2 | 2 | 5.3 | 5.6 | < 5.2 | 5.3 | 2 | > 2 | 6.3 | 2 | 0.8 | 5.2 | < 0.2
11 | CC[N+]12CC[C@@]34c5ccccc5N5C(=O)C[C@@H]6OCC=C(C1)[C@H](C[C@@H]32)[C@@H]6[C@H]54 (stereo partly drawn) | < 4.5 | 4.3 | 0.8 | 0.8 | > 2 | 4.2 | 4.9 | 4.2 | 4.7 | 1.19 | > 2 | 5.2 | 2 | < 0.2 | 4.6 | < 0.2
12 | O=C1C[C@@H]2OCC=C3CN4CC[C@]56c7ccccc7N1[C@H]5[C@H]2[C@H]3C[C@H]46 | – | 5 | – | – | 2 | – | 5.2 | – | 5 | – | > 2 | 5.3 | – | 0.8 | – | < 0.2
